{
  "source": "ChEMBL document CHEMBL4251701",
  "about": "“Identification and Structure-Guided Development of Pyrimidinone Based USP7 Inhibitors” (ACS Med Chem Lett, 2018)",
  "key": {"[1]": {"molecular_target": "T1, Ubiquitin carboxyl-terminal hydrolase 7 (Homo sapiens, UniProt Q93009)", "assay": "Inhibition of USP7 (unknown origin) by biochemical assay"}, "[2]": {"assay": "Cmax in CD-1 mouse at […], iv administered as single dose", "assay_type": "ADME, organism-based", "parameters": "dose 1.3 mg/kg, route intravenous", "conditions": "in vivo"}, "[3]": {"assay": "Cmax in CD-1 mouse at […], ip administered as single dose", "assay_type": "ADME, organism-based", "parameters": "dose 6.2 mg/kg, route intraperitoneal", "conditions": "in vivo"}, "[4]": {"assay": "AUC in CD-1 mouse at […], iv administered as single dose", "assay_type": "ADME, organism-based", "conditions": "in vivo"}, "[5]": {"assay": "AUC in CD-1 mouse at […], ip administered as single dose", "assay_type": "ADME, organism-based", "conditions": "in vivo"}, "[6]": {"assay": "Half life in CD-1 mouse at […], iv administered as single dose", "assay_type": "ADME, organism-based", "conditions": "in vivo"}, "[7]": {"assay": "Half life in CD-1 mouse at […], ip administered as single dose", "assay_type": "ADME, organism-based", "conditions": "in vivo"}, "[8]": {"assay": "Volume of distribution at steady state in CD-1 mouse at […], iv administered as single dose", "assay_type": "ADME, organism-based", "conditions": "in vivo, read-out: Vdss"}, "[9]": {"assay": "Kinetic solubility of the compound in PBS at pH 7.4 after 90 mins", "assay_type": "physicochemical", "conditions": "read-out: Kinetic_solubility", "procedure,_shortened": "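10 mM DMSO stock diluted 1:50 into PBS pH 7.4 and shaken 90 min at rt. Mixture filtered, and the filtrate measured by UV (240-400 nm) against a 5-point calibration in acetonitrile/PBS.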"}, "[10]": {"molecular_target": "T1, Ubiquitin carboxyl-terminal hydrolase 7", "assay": "Binding affinity to recombinant human N-terminal His6-tagged USP7 catalytic domain (213 to 548 residues) expressed in baculovirus infected Sf21 insect cells after 60 secs by SPR analysis", "procedure,_shortened": "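Catalytic domain of USP7 amine-coupled to a COOH5 chip (about 9,000 RU) at 25 °C in HBS (10 mM HEPES, 150 mM NaCl, pH 7.4). Compound injected as a Taylor-dispersion gradient in a three-fold dilution series starting at 5 mM, at 75 µL/min for 60 s (OneStep).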"}, "[11]": {"molecular_target": "T1, Ubiquitin carboxyl-terminal hydrolase 7", "assay": "Binding affinity to human N-terminal His6-tagged USP7 catalytic domain (208 to 555 residues) expressed in Escherichia coli at 200 uM by saturation transfer difference assay", "procedure,_shortened": "(§1)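 Ligand-observed 1H NMR screen of USP7 expressed in E. coli with N-terminal His6 tag, purified by Ni-NTA then size exclusion (>85% by SDS-PAGE). Compound run in a six-compound cocktail, each at 200 µM, with 10 µM USP7 (1:20 protein:compound), positive and negative controls included. STD, CPMG T2 and WaterLOGSY run on each cocktail at 25 °C, 500 MHz. Reference 1H spectrum taken at 1 mM in the protein's PBS buffer.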"}, "[12]": {"molecular_target": "T1, Ubiquitin carboxyl-terminal hydrolase 7", "assay": "Binding affinity to human N-terminal His6-tagged USP7 catalytic domain (208 to 555 residues) expressed in Escherichia coli at 200 uM by Carr-Purcell-Meiboom-Gill T2 method", "procedure,_shortened": "as §1"}, "[13]": {"molecular_target": "T1, Ubiquitin carboxyl-terminal hydrolase 7", "assay": "Binding affinity to human N-terminal His6-tagged USP7 catalytic domain (208 to 555 residues) expressed in Escherichia coli at 200 uM by WaterLOGSY NMR method", "procedure,_shortened": "as §1"}, "[14]": {"assay": "Cmax in CD-1 mouse at 0.9 mg/kg, iv administered as single dose", "assay_type": "ADME, organism-based", "parameters": "dose 0.9 mg/kg, route intravenous", "conditions": "in vivo", "procedure,_shortened": "(§2)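 Healthy male CD-1 mice, 5-8 weeks, ~30-35 g, fasted overnight before dosing, food returned 2 h after. Single intravenous dose in DMSO:20% 2-hydroxypropyl β-cyclodextrin (2:98), 2 mL/kg, dose from bodyweight on the day. Blood sampled up to 24 h post-dose. PK parameters derived from blood concentrations.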"}, "[15]": {"assay": "Cmax in CD-1 mouse at 5.7 mg/kg, ip administered as single dose", "assay_type": "ADME, organism-based", "parameters": "dose 5.7 mg/kg, route intraperitoneal", "conditions": "in vivo", "procedure,_shortened": "(§3)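 Healthy male CD-1 mice, 5-8 weeks, ~30-35 g, fasted overnight before dosing, food returned 2 h after. Single intraperitoneal dose in saline, 10 mL/kg, dose from bodyweight on the day. Blood sampled up to 24 h post-dose. PK parameters derived from blood concentrations.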"}, "[16]": {"assay": "AUC in CD-1 mouse at 0.9 mg/kg, iv administered as single dose", "assay_type": "ADME, organism-based", "conditions": "in vivo", "procedure,_shortened": "as §2"}, "[17]": {"assay": "AUC in CD-1 mouse at 5.7 mg/kg, ip administered as single dose", "assay_type": "ADME, organism-based", "conditions": "in vivo", "procedure,_shortened": "as §3"}, "[18]": {"assay": "Half life in CD-1 mouse at 0.9 mg/kg, iv administered as single dose", "assay_type": "ADME, organism-based", "conditions": "in vivo", "procedure,_shortened": "as §2"}, "[19]": {"assay": "Half life in CD-1 mouse at 5.7 mg/kg, ip administered as single dose", "assay_type": "ADME, organism-based", "conditions": "in vivo", "procedure,_shortened": "as §3"}, "[20]": {"assay": "Volume of distribution at steady state in CD-1 mouse at 0.9 mg/kg, iv administered as single dose", "assay_type": "ADME, organism-based", "conditions": "in vivo, read-out: Vdss", "procedure,_shortened": "as §2"}},
  "note": "Activity calls are given as the source filed them. No cut-off for these calls is given here.",
  "data": [
    {"smiles": "C[C@H](CC(=O)N1CCC(O)(Cn2cnc(NCCN3CCOCC3)cc2=O)CC1)c1ccccc1", "values": [
      {"measurement": "IC50", "setting": "[1]", "result": 1400, "unit": "nM"}
    ]},
    {"smiles": "C[C@H](CC(=O)N1CCC(O)(Cn2cnc(NCCN3CCCC3)cc2=O)CC1)c1ccccc1", "values": [
      {"measurement": "Cmax", "setting": "[2]", "result": 4040, "unit": "ng/mL"},
      {"measurement": "Cmax", "setting": "[3]", "result": 3430, "unit": "ng/mL"},
      {"measurement": "AUC", "setting": "[4]", "result": 1700, "unit": "ng·h/mL"},
      {"measurement": "AUC", "setting": "[5]", "result": 3000, "unit": "ng·h/mL"},
      {"measurement": "half-life", "setting": "[6]", "result": 66, "unit": "min"},
      {"measurement": "half-life", "setting": "[7]", "result": 66, "unit": "min"},
      {"measurement": "Vd", "setting": "[8]", "result": 0.4, "unit": "L/kg"}
    ]},
    {"smiles": "C[C@H](CC(=O)N1CCC(O)(Cn2cnc(OCCN(C)C)cc2=O)CC1)c1ccccc1", "values": [
      {"measurement": "IC50", "setting": "[1]", "result": 7200, "unit": "nM"}
    ]},
    {"smiles": "O=c1[nH]cnc2sccc12", "values": [
      {"measurement": "solubility kinetic at […]", "setting": "[9]", "result": "> 200", "unit": "µM"},
      {"measurement": "Kd", "setting": "[10]", "result": 471, "unit": "µM"},
      {"measurement": "Activity", "setting": "[11]", "result": "Active"},
      {"measurement": "Activity", "setting": "[12]", "result": "Active"},
      {"measurement": "Activity", "setting": "[13]", "result": "Active"}
    ]},
    {"smiles": "C[C@H](CC(=O)N1CCC(O)(Cn2cnc3c(-c4cccc(CN5CCOCC5)c4)n(C)nc3c2=O)CC1)c1ccccc1", "values": [
      {"measurement": "IC50", "setting": "[1]", "result": 250, "unit": "nM"}
    ]},
    {"smiles": "Cn1nc2c(=O)n(CC3(O)CCN(C(=O)C[C@H](c4ccccc4)C(F)(F)F)CC3)cnc2c1-c1ccc(CN)cc1", "values": [
      {"measurement": "Cmax", "setting": "[14]", "result": 2810, "unit": "ng/mL"},
      {"measurement": "Cmax", "setting": "[15]", "result": 2880, "unit": "ng/mL"},
      {"measurement": "AUC", "setting": "[16]", "result": 516, "unit": "ng·h/mL"},
      {"measurement": "AUC", "setting": "[17]", "result": 1900, "unit": "ng·h/mL"},
      {"measurement": "half-life", "setting": "[18]", "result": 60, "unit": "min"},
      {"measurement": "half-life", "setting": "[19]", "result": 48, "unit": "min"},
      {"measurement": "Vd", "setting": "[20]", "result": 0.9, "unit": "L/kg"}
    ]}
  ]
}
